The text below walks through data of ChEMBL document CHEMBL1240348, “Pretreatment of epithelial cells with rifaximin alters bacterial attachment and internalization profiles” (Antimicrob Agents Chemother, 2010).

Active and inactive are the calls of the source.

Format in all cases: functional, cell-based
For assay [1], the system named is HEp-2. The assay is described as follows: Effect on cytokine level in human Hep2 cells assessed as IL-6 level pretreated at 64 ug/ml for 24 hrs. The method, boiled down:
(§1)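 Confluent HEp-2 cells on chambered slides were given fresh medium containing antibiotic at 64 μg/ml, acetone diluent (64 μl), or no antibiotic. Supernatants collected 24 h later were probed on a cytokine array membrane covering GM-CSF, MIPs, MMP3, RANTES, TGF-β, IFN-γ, TNFRI/II, VCAM-1, VEGF and interleukins. Each analyte was read as detected or not detected.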

Assay [2] deals with HEp-2. Nature of the assay: Effect on cytokine level in human Hep2 cells assessed as IL-8 level pretreated at 64 ug/ml for 24 hrs. The method, boiled down: as §1
Assay [3] deals with Escherichia coli. The assay is described as follows: Inhibition of enteroaggregative Escherichia coli 042 adherence to human Hep2 cells pretreated at 64 ug/ml for 24 hrs by adherence assay. To be noted: HEp-2. The method, boiled down:
(§2)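 Confluent cells in 24-well plates, in DMEM with 10% FBS and no antibiotics, were pretreated with drug (from acetone stock) or an equal volume of acetone, then washed three times with PBS. HEp-2 received 8, 32 or 64 μg/ml; the other lines 32 or 64 μg/ml for 24 h. Cells were then infected for 3 h at 37°C (next note).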

Assay [4] has as its system HEp-2. Nature of the assay: Effect on cytokine level in human Hep2 cells assessed as TNFRI level pretreated at 64 ug/ml for 24 hrs. The gist of the method: as §1
Assay [5] concerns HEp-2. The assay is described as follows: Effect on cytokine level in human Hep2 cells assessed as MIP5 level pretreated at 64 ug/ml for 24 hrs. The method, boiled down:
as §1

In assay [6] the test system is HEp-2. The assay is described as follows: Effect on cytokine level in human Hep2 cells assessed as VCAM-1 level pretreated at 64 ug/ml for 24 hrs. The method, boiled down: as §1
Assay [7] deals with HEp-2. Nature of the assay: Effect on cytokine level in human Hep2 cells assessed as IL-15 level pretreated at 64 ug/ml for 24 hrs. The gist of the method: as §1
The test system of assay [8] is Escherichia coli. Nature of the assay: Inhibition of enteroaggregative Escherichia coli 042 adherence to human HCT-8 cells pretreated at 64 ug/ml for 24 hrs by adherence assay. The method, boiled down: as §2
For assay [9], the system named is HEp-2. The assay is described as follows: Effect on cytokine level in human Hep2 cells assessed as IL-4 level pretreated at 64 ug/ml for 24 hrs. The method, boiled down:
as §1

In assay [10] the test system is HEp-2. Nature of the assay: Effect on cytokine level in human Hep2 cells assessed as MMP3 level pretreated at 64 ug/ml for 24 hrs. The gist of the method:
as §1

Assay [11] relates to HEp-2. Nature of the assay: Effect on cytokine level in human Hep2 cells assessed as RANTES level pretreated at 64 ug/ml for 24 hrs. The gist of the method:
as §1

In assay [12] the test system is HEp-2. The assay is described as follows: Effect on cytokine level in human Hep2 cells assessed as MIP4 level pretreated at 64 ug/ml for 24 hrs. The gist of the method: as §1
Assay [13] concerns HEp-2. Nature of the assay: Effect on cytokine level in human Hep2 cells assessed as VEGF level pretreated at 64 ug/ml for 24 hrs. The gist of the method: as §1
For assay [14], the system named is Escherichia coli. Nature of the assay: Inhibition of enteroaggregative Escherichia coli 042 adherence to human Hep2 cells pretreated at 32 ug/ml for 24 hrs by adherence assay. Conditions: HEp-2. The method, boiled down: as §2
In assay [15] the test system is HEp-2. Nature of the assay: Effect on cytokine level in human Hep2 cells assessed as TNFR2 level pretreated at 64 ug/ml for 24 hrs. The method, boiled down: as §1
Assay [16] deals with HEp-2. The assay is described as follows: Effect on cytokine level in human Hep2 cells assessed as absence of MIP5 pretreated at 64 ug/ml for 24 hrs. The gist of the method: as §1
The test system of assay [17] is HEp-2. Nature of the assay: Effect on cytokine level in human Hep2 cells assessed as IL-12 (p40) level pretreated at 64 ug/ml for 24 hrs. The method, boiled down:
as §1

Assay [18] concerns HEp-2. Nature of the assay: Effect on cytokine level in human Hep2 cells assessed as GM-CSF level pretreated at 64 ug/ml for 24 hrs. The gist of the method: as §1
The subject of assay [19] is HEp-2. Nature of the assay: Effect on cytokine level in human Hep2 cells assessed as TGF-beta level pretreated at 64 ug/ml for 24 hrs. The method, boiled down:
as §1

Assay [20] concerns Escherichia coli. The assay is described as follows: Inhibition of enteroaggregative Escherichia coli 042 adherence to human Hep2 cells using cell supernatants from pretreated at 64 ug/ml for 24 hrs by adherence assay. To be noted: HEp-2. The gist of the method: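 Confluent HEp-2 cells were grown 24 h in medium with 64 μg/ml antibiotic, acetone, or nothing. The conditioned medium was dialyzed against PBS (6–8 kDa cutoff, four changes of at least 6 h each, 4°C). EAEC (7 × 10^6/ml) was mixed 1:1 with dialyzed medium and added to untreated HEp-2 slides or cell-free chambers for 3 h, then stained and examined microscopically.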

Assay [21] has as its system Escherichia coli. The assay is described as follows: Inhibition of enteroaggregative Escherichia coli 042 adherence to human A549 cells pretreated at 64 ug/ml for 24 hrs by adherence assay. The method, boiled down: as §2
The test system of assay [22] is Escherichia coli. Nature of the assay: Inhibition of enteroaggregative Escherichia coli 042 adherence to human HeLa cells pretreated at 64 ug/ml for 24 hrs by adherence assay. The method, boiled down: as §2
Assay [23] deals with HEp-2. The assay is described as follows: Effect on cytokine level in human Hep2 cells assessed as IFN-gamma level pretreated at 64 ug/ml for 24 hrs. The method, boiled down: as §1
Assay [24] deals with Escherichia coli. The assay is described as follows: Inhibition of enteroaggregative Escherichia coli 042 adherence to human Hep2 cells pretreated by adherence assay. Conditions: HEp-2. The gist of the method: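 HEp-2 monolayers, confluent unless otherwise specified, in chambered slides were exposed to antibiotic or controls for 4, 8, 16, 18 or 24 h, then washed three times with PBS. EAEC O42 (7 × 10^6 to 1 × 10^7 in DMEM, 10% FBS, 1% D-mannose) was added for 3 h at 37°C. Attachment was assessed microscopically after Wright-Giemsa staining.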

Take `CO[C@H]1/C=C/O[C@@]2(C)Oc3c(C)c(O)c4c(O)c(c5c(nc6cc(C)ccn65)c4c3C2=O)NC(=O)/C(C)=C\C=C\[C@H](C)[C@H](O)[C@@H](C)[C@@H](O)[C@@H](C)[C@H](OC(C)=O)[C@@H]1C`: the outcome with HEp-2 [1], with HEp-2 [2], with HEp-2 [4], in the assay on HEp-2 [5], with HEp-2 [6] and in the assay on HEp-2 [7] was Active. In addition, the outcome in the assay with HEp-2 [9], with HEp-2 [10], with HEp-2 [11], in the assay with HEp-2 [12], with HEp-2 [13] and with HEp-2 [15] was Active. Besides, the outcome in the assay with HEp-2 [16], in the assay on HEp-2 [17], in the assay on HEp-2 [18], in the assay with HEp-2 [19] and with HEp-2 [23] was Active. In addition, the inhibition result with Escherichia coli [3], in the assay with Escherichia coli [14], in the assay on Escherichia coli [21] and in the assay on Escherichia coli [22] was “Active” each time. The inhibition entry in the assay with Escherichia coli [8] and in the assay with Escherichia coli [20] was “inactive” throughout.

Consider `CO[C@H]1/C=C/O[C@@]2(C)Oc3c(C)c(O)c4c(O)c(c(/C=N/N5CCN(C)CC5)c(O)c4c3C2=O)NC(=O)/C(C)=C\C=C\[C@H](C)[C@H](O)[C@@H](C)[C@@H](O)[C@@H](C)[C@H](OC(C)=O)[C@@H]1C`, for which the inhibition result in the assay with Escherichia coli [24] was “Active”.
